The list is not random: actives were taken first. Their share in the collection is about 4.1%.
KCNK9 block = human KCNK9 channel inhibition; B-score at 10 µM; HEK293 KCNK9, FluxOR thallium flux fluorescence; active compounds read low; 310,000 compounds, 1.2% hits;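 active = ratio B-score over 3 SD below the library mean, with starting fluorescence within 5 SD of its mean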;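 also: negative B-score means less thallium flux so channel inhibition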
KCNQ1 act = potentiators or activators of human KCNQ1 potassium channel | 310,000 compounds, 0.35% hits | B-score at 10 µM | CHO-K1 KCNQ1, thallium flux FluxOR fluorescence; active compounds read high | P51787 | AID 2648;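 active = fluorescence ratio B-score, a plate-corrected score, at least three library SD, with initial intensity B-score within 5 SD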
Target sequence (P51787 whole entry, looked up): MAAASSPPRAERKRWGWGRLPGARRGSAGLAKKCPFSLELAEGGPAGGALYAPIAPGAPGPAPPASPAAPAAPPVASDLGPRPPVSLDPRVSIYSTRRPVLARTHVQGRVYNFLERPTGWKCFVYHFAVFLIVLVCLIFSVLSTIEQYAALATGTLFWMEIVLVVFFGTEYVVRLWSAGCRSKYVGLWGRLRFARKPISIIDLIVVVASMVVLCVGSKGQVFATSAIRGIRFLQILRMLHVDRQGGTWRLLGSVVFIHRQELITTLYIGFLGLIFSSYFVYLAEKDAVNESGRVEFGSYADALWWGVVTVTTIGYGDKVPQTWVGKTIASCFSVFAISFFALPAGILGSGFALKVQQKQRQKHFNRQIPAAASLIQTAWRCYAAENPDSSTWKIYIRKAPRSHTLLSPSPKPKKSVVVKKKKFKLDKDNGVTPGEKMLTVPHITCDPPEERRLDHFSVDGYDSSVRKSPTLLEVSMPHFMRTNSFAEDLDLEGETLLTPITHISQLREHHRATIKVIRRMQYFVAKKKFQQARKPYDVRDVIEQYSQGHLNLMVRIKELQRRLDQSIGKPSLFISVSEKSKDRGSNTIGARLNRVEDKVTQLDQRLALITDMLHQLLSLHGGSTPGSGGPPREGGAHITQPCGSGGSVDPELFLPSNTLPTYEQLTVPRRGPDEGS
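Material: CHO-K1 cells stably expressing KCNQ1. Medium: assay buffer for compound exposure, DMSO matched across wells. Reagent: K+/Tl+ depolarizing stimulus. Compound dosing: single-concentration screen. Times: 37 °C overnight plating, 90-min dark dye load, 20-min compound pretreatment. Technique: FluxOR Tl+ flux fluorescence.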
KCNK3 block = human KCNK3 channel inhibition, primary screen; O14649; CHO-KCNK3 thallium flux, FluxOR fluorescence; active compounds read low; B-score at 10 µM; 340,000 compounds, 0.84% hits; AID 602410;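 active = B-score under library mean minus 4 SD, starting fluorescence ratio at most library mean plus 5 SD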;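 also: more negative B-score means stronger inhibition of thallium flux through KCNK3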
hERG protect = shields human hERG channel from block by proarrhythmic agents; 310,000 compounds, 0.51% hits; Q12809; activation (rescue from dofetilide block), less the hit threshold, % at 10 µM; CHO-hERG, FluxOR thallium flux, dofetilide IC70 present;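 active = activation above the mean of controls blocked by dofetilide plus 5 SD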;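 also: thallium influx through hERG after potassium depolarization seen as dye fluorescence rise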
KCNQ1 inh = human KCNQ1 channel inhibition; P51787; CHO-K1 KCNQ1, FluxOR thallium flux fluorescence; active compounds read high; B-score at 10 µM; 310,000 compounds, 1.3% hits; AID 2642;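 active = compounds whose thallium flux B-score, printed positive for inhibition, exceeds three library SD while starting fluorescence stays within three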;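 also: channel opened by potassium depolarization with thallium stimulus after 20 min compound exposure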
Cl transport mod = KCC2 (human) Cl- transport modulation | Q9H2X9 | KCC2 cells, thallium flux FluoZin-2 fluorescence | B-score of Tl+ flux slope (higher = more flux/activation; lower = inhibition) at 10 µM | 190,000 compounds, 2.2% hits;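 active = thallium flux slope and its plate-corrected score both differing from the plate sample mean at a set confidence after two filtering rounds, in either direction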;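 also: slope of fluorescence scaled to starting intensity during 10 to 20 s after thallium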
KCC2 sec1 = KCC2 (human) modulation, secondary assay; shares compounds with Cl transport mod; normalised thallium flux (F/F0 slope) at 10 µM; 3,700 compounds, 15% hits; HEK293-KCC2, thallium flux, FluoZin2 fluorescence; active compounds read high; AID 1713;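 active = thallium flux slope above the same plate's solvent-only control mean plus 3 SD; inconclusive = the two replicate wells disagree; inactive = no significant difference from solvent-only control wells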
KCC2 bumet counter = bumetanide-insensitive thallium flux in KCC2 cells with ouabain, counter-screen; 3,700 compounds, 49% hits; HEK293-KCC2 + bumetanide/ouabain, thallium flux FluoZin2; active compounds read high; shares compounds with Cl transport mod; normalized thallium flux at 10 µM; AID 1714;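 active = thallium entry rate above the same plate's blocked-transporter control wells by more than 3 SD; inconclusive = the two repeat wells disagree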;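 also: raw slope of fluorescence over initial fluorescence between 10 and 20 s after thallium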
KCC2 secondary2 = confirmation of human KCC2 transport modulators | shares compounds with Cl transport mod | HEK293-KCC2, thallium flux FluoZin2 fluorescence; actives lie on both sides; F/F0 rise rate, 10–20 s post-thallium | normalized thallium flux at 10 µM | 3,700 compounds, 23% hits | AID 1715;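 active = thallium flux slope more than 3 SD above or below the plate's solvent-only control mean, mostly below; inconclusive = the two repeat wells disagreed; inactive = no significant shift from solvent-only controls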;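 also: raw slope with 0.1% DMSO as baseline and bumetanide as block control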
HEK293 Tl flux = acts in parental HEK cells, KCC2 counter-screen. shares compounds with Cl transport mod. 3,700 compounds, 46% hits. thallium flux rate (normalised fluorescence) at 10 µM. HEK293 parental cells, thallium flux FluoZin2, ouabain; baseline-ratio fluorescence slope, 10–20 s after thallium. AID 1716;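 active = thallium flux rate significantly above the same plate's solvent-only control wells, beyond their mean plus 3 SD; inconclusive = the two replicate wells gave conflicting results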
KCC2 retest ouab = modulates human KCC2 on retest with ouabain; shares compounds with Cl transport mod; HEK293-KCC2, thallium flux FluoZin2 fluorescence; bidirectional: low = inhibitor, high = activator; raw Tl+ flux slope (below DMSO = inhibition, above = activation) at 10 µM; 3,700 compounds, 48% hits;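 active = thallium flux slope beyond 3 SD from same-plate DMSO control mean in most replicates, usually higher, sometimes lower; inconclusive = repeat tests gave conflicting results; inactive = no significant difference from controls in most replicates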;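 also: slope of initial-normalized fluorescence between seconds 10 and 20 after thallium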
HEK293 Tl flux2 = acts in parental HEK cells, second KCC2 counter-screen | HEK293 parental, thallium flux FluoZin-2 fluorescence slope | shares compounds with Cl transport mod | thallium flux slope at 10 µM | AID 1718 | 3,700 compounds, 33% hits;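 active = thallium flux slope above the same plate's solvent-control mean plus 3 SD in both duplicate wells; inconclusive = duplicate wells that disagreed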;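 also: run without ouabain in cells lacking the KCC2 cotransporter; slope of fluorescence scaled to its starting value between 10 and 20 s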
Active calls of the source: *; i = inactive; u = inconclusive; x = no result given.

SMILES	KCNK9 block	KCNQ1 act	KCNK3 block	hERG protect	KCNQ1 inh	Cl transport mod	KCC2 sec1	KCC2 bumet counter	KCC2 secondary2	HEK293 Tl flux	KCC2 retest ouab	HEK293 Tl flux2
COc1cc(OC)cc(C(=O)N(Cc2ccco2)c2c(N)n(Cc3ccccc3)c(=O)[nH]c2=O)c1	x	x	i	x	x	x	x	x	x	x	x	x
CCOC1(c2ccccc2)OC(=O)c2ccccc21 (configuration not stated)	i	i	i	-2.8	i	-1.9	x	x	x	x	x	x
N#Cc1c(-c2ccc(C(F)(F)F)cc2)cc(-c2ccccc2)[nH]c1=S	i	i	i	-5.6	i	5*	0.0201*	0.0222*	0.0402	u	0.0294*	0.0244*
CC1CCN(CC(O)COCCOc2ccc(Br)cc2)CC1 (configuration not stated)	i	i	i	-7.3	i	-0.0648	x	x	x	x	x	x
CC1(C)CCc2cc(S(=O)(=O)N3CCN(S(=O)(=O)c4c(F)cccc4F)CC3)ccc2O1	x	x	i	x	x	x	x	x	x	x	x	x
COc1ccccc1OCCCOc1ccc(C)cc1Br	i	i	i	-4.7	i	-0.0531	x	x	x	x	x	x
CCN(CC)S(=O)(=O)c1cccc(-c2nnc(SC(C)C(=O)NCCC3=CCCCC3)o2)c1 (configuration not stated)	i	i	i	-8.8	i	-2.43*	0.00906	0.00472	0.0339	0.00693	0.0184	0.0105
CCOC(=O)c1ccc(C(=O)OCC)c(NC(=S)Nc2ccc([N+](=O)[O-])cc2OC)c1	i	i	i	-3.6	i	10.1*	0.0134*	0.0312*	0.0358	0.0241*	0.0329*	0.0138*
CC/C(=N/Nc1ccccc1)c1cnnc(-c2ccccc2)n1	i	i	i	-11.6	i	2.7*	0.00989	0.00564	0.0333	0.0081	0.0219	0.0103
O=C(Nc1cccnc1)c1cc2c(s1)-c1ccccc1OC2	i	i	i	-7.8	i	x	x	x	x	x	x	x
Fc1cccc(Cl)c1CSc1nnc(CNc2ccccc2)o1	i	i	i	-5.5	i	-3.5*	0.0146	0.00295	0.0265	0.00578*	0.0137*	u
Cc1ccc(C(=O)Nn2c(N)c(S(=O)(=O)c3ccc(C)cc3)c3nc4ccccc4nc32)cc1	i	i	i	-10.6	i	0.192	x	x	x	x	x	x
COc1ccccc1CN1CCc2c([nH]c3ccccc23)C1	i	i	i	-6.6	i	x	x	x	x	x	x	x
Cc1cc(C(=O)NNC(=O)c2ccc(Cl)cc2)no1	i	i	i	-2.6	i	5.88*	0.0113	0.016*	0.0372	0.0129*	0.0275	0.0117*
Cc1oc2cc(O)cc(C)c2c(=O)c1-c1cnn(-c2ccccc2)c1	i	i	i	-10.9	i	-1.85	0.0084	0.00605	0.0335	0.00379	0.0179	0.0109
N#C/C(=C\c1c(N2CCCCC2)nc2ccccn2c1=O)S(=O)(=O)c1ccccc1	i	i	i	-7.8	i	-0.465	x	x	x	x	x	x
O=C(N/N=C/c1cc(Br)cc(Br)c1O)c1ccncc1	i	i	x	-12.0	i	-4.52*	0.00558	0.000551*	0.0171*	0.00277*	0.0078*	0.00456*
O=C(Nc1cccnc1)Nc1ccc2c(c1)OCO2	i	i	i	-10.1	i	x	0.00941	0.00613	0.0292	0.00757	0.0207	0.00933
COc1cccc(CNC(=O)c2cc3c(C)nc4ccccc4c3o2)c1	i	i	i	-14.1	i	x	x	x	x	x	x	x
Cc1cccc(C)c1C(=NCCCN(C)C)c1ccccc1	i	i	i	-0.9	i	0.767	x	x	x	x	x	x
O=C(Nc1cccc(C(F)(F)F)c1)C1CC(=O)N(CCc2ccccc2)C1 (configuration not stated)	x	x	i	x	x	x	x	x	x	x	x	x
C=CCOc1cccc(CNCc2ccncc2)c1	i	i	i	-4.7	i	x	x	x	x	x	x	x
Cc1ccccc1N=C1SCCN1C(=O)CN1C(=O)NC2(CCCC2)C1=O	i	i	i	-7.7	i	x	x	x	x	x	x	x
Cc1ccc2nc(-c3ccccc3)cc(C(=O)N3CCc4ccccc4C3)c2c1	i	i	i	-7.3	7*	-0.321	x	x	x	x	x	x
CCCn1c(C(C)Nc2nc(-c3cc(Cl)c(N)c(Cl)c3)cs2)nc2cc(Cl)c(N3CCCCC3)cc21 (configuration not stated)	i	i	i	-6.5	i	x	x	x	x	x	x	x
SMILES	KCNK9 block	KCNQ1 act	KCNK3 block	hERG protect	KCNQ1 inh	Cl transport mod	KCC2 sec1	KCC2 bumet counter	KCC2 secondary2	HEK293 Tl flux	KCC2 retest ouab	HEK293 Tl flux2
COc1ccc(/C=N\NC(=O)c2cc(O)c(O)c(O)c2)cc1COc1ccc(C(=O)OCC(C)C)cc1	i	i	i	-4.8	i	x	x	x	x	x	x	x
Cn1c(C(=O)OC(C(=O)NC2CCCC2)c2ccncc2)cc2sccc21 (configuration not stated)	i	i	i	-4.7	i	-5.18*	0.00677	u	0.025*	0.0074	u	0.0101
COc1ccc(-n2c(SCC(=O)N3CCCCC3)nnc2-c2cccnc2)cc1	i	i	i	6.4*	i	0.227	x	x	x	x	x	x
O=C(NC(=S)Nc1cccc(C(F)(F)F)c1)c1ccc2nonc2c1	i	i	i	-7.7	i	52.3*	0.0238*	0.121*	u	0.041*	0.0628*	0.0152*
CN(C)S(=O)(=O)c1cccc(NC(=S)N/N=C/c2ccco2)c1	i	i	i	-6.7	i	6.27*	0.00671	0.00753*	0.0267	0.00937*	0.0193	0.0118*
CC(Sc1nnc2ccccn12)C(=O)Nc1ccc2c(c1)OCCO2 (configuration not stated)	i	i	i	-9.5	i	x	0.00653	0.00499	0.0314	0.00804	0.0187	0.0103
COCCN(C(=O)COC(=O)c1ccc(-c2ccccc2)cc1)c1c(N)n(Cc2ccccc2)c(=O)[nH]c1=O	x	x	i	x	x	x	x	x	x	x	x	x
Cc1ccc(S(=O)(=O)NCC(=O)OCC(=O)N2CC(C)OC(C)C2)cc1 (configuration not stated)	x	x	i	x	x	x	x	x	x	x	x	x
Cn1cc(C(=O)C(=O)N2CCCc3ccccc32)c2ccccc21	i	i	i	4.3	i	-4.35*	0.0165	0.00506	0.0243*	0.00665	0.0125	0.0094

Screening data (PubChem)
